# Measured values published in ChEMBL document CHEMBL4513216, “Probing the Open Global Health Chemical Diversity Library for Multistage-Active Starting Points for Next-Generation Antimalarials” (ACS Infect Dis, 2020).
# Assay: Toxicity liver stage against HepG2, at 10uM
# Type: cell-based
# Design: test concentration 10 uM, cell line HepG2-A16-CD81EGFP
# Settings: human, HepG2-A16-CD81EGFP cells; read-out: INHIBITION
# How it was run: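 Uninfected HepG2-A16-CD81EGFP cells, 3 × 10^3 per well, 1536-well, plated on prespotted compound at 10 μM final, parasite-free screening media added to match infected plates; puromycin 10 μM positive, DMSO 0.5% negative; run in parallel with 48 h PbLuc assay at 37 °C, 5% CO2; viability by CellTiter-Glo luminescence, normalized to controls.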
row,Compound,cytotoxicity at 10 µM [%]
1,COCc1ncc(CN2CC[C@@](C)(O)[C@@H](Cc3ccccc3)C2)cn1,12.1
2,Cn1nc(COc2cccnc2)c2c1CCN(c1ncccn1)C2,-105
3,Cc1ccc(CNc2cc(C(=O)N3CCOCC3)nc(C)n2)cc1,-1.61
4,Cc1nc(C(=O)Nc2cccnc2)c(C(C)C)s1,-2.36
5,Cc1[nH]c2c(F)cccc2c1CC(=O)N1CCCC(N)CC1 (stereo not given),3.26
6,CS(=O)(=O)N1CC[C@]2(C[C@H](Oc3ccccn3)CO2)C1,-116
7,Cn1nnnc1SCCNC(=O)c1c[nH]nc1C1CCCCC1,-0.863
8,CN(C)C[C@H]1OC[C@@H]2CCN(S(=O)(=O)c3ccccc3)C[C@@H]21,1.44
9,Cc1noc(C)c1CN1CCN(C)c2ncccc2C1,-77
10,CCCN1CCC(NC(=O)NCCc2nc(CC)c(C)s2)CC1,-19
11,Cn1ccc(C(=O)N2CCC(c3cc(CCO)n(C)n3)C2)n1 (stereo not given),-3.69
12,C1CC(CN2C[C@@H]3C[C@@H](c4nnc(C5CC5)o4)O[C@@H]3C2)C1,14.9
13,Cc1noc(C)c1C(=O)NCc1cccnc1N(C)C,-9.42
14,COCCN1CCN(CC(=O)N(C)Cc2ccccc2)CC1C (stereo not given),-144
15,COc1ccc2c(c1)CN(c1cc(N3CCCC3CO)ncn1)CC2 (stereo not given),-4.16
16,Cc1nc(C2CCNCC2)cc(N2CCCC(C(=O)NCCCO)C2)n1 (stereo not given),-124
17,COCC1COCCC12CCN(C(=O)CC1Cc3ccccc3C1)CC2 (stereo not given),4.03
18,CCOCC(=O)N1CCC(c2nccn2C)CC1,-53.4
19,COc1ccc(-c2ccc(C(=O)NS(C)(=O)=O)c(F)c2)c(F)c1,0.512
20,c1ccc(NCc2cnc3n2CCN(CC2CCOC2)CC3)nc1 (stereo not given),-76.5
21,CN(C(=O)CC1=CCCCC1)C1CCCN(C2Cc3ccccc3C2)C1 (stereo not given),-0.296
22,Cc1ccc(-c2ccnc(N[C@H]3COC[C@@H]3N3CCCC3)n2)c(C)n1,-1.45

row,Compound,cytotoxicity at 10 µM [%]
1,CCn1cc(CN2CC3CCCN3C[C@H]2C)c(C)n1 (stereo not given in full),0.951
2,Cc1cnn(CC(C)NCc2cccnc2)c1 (stereo not given),-3.3
3,CC(=O)NCCNC(=O)NCC1Cc2ccccc2O1 (stereo not given),-1.83
4,c1cnc(N2CCCC3(CCN(CC4CCC4)C3)C2)nc1 (stereo not given),-82.8
5,Cc1ccc(C(=O)N2CCC3(CC2)CN(CCN(C)C)C(=O)O3)c(F)c1,7.46
6,CC(C)Cc1cc(NC(=O)c2n[nH]c3ccccc23)n(C)n1,-15.9
7,Cc1nc(C2CCCN(C(=O)c3cc4c(s3)CCCC4)C2)no1 (stereo not given),-7.03
8,O=C(c1ncccc1O)N1CCc2c(nc(-c3ccncc3)[nH]c2=O)C1,-0.918
9,Cc1cnc(NCCCN2CCc3ccccc32)nc1,2.24
10,O=C([C@H]1CC[C@@H]2[C@@H](CCN2Cc2nccs2)O1)N1CCCCO1,6.85
11,COc1ccc(CN2CCc3nc4ccsc4c(=O)n3CC2)c(C)c1C,67.3
12,CCCS(=O)(=O)N1CCC(NC(=O)c2ccc(Cl)s2)CC1,22.4
13,O=C(Cn1ccc2ccccc21)Nc1cc(N2CCOCC2)ncn1,-14
14,CCCc1n[nH]c(C2CN(C(=O)c3cncnc3C)CCO2)n1 (stereo not given),-12.9
15,CN(C)c1ccc(C(=O)NCc2ccc(N3CCOCC3)cc2)cn1,6.03
16,COc1cccc2cc(CNC(=O)N3CCS(=O)(=O)CC3)oc12,-19.3
17,CNc1cc(C)nc(N2CCN(Cc3ccccc3)CC(O)C2)n1 (stereo not given),-4.21
18,Cc1nnc(C(C)Nc2cccc(COCC(F)(F)C(F)F)c2)o1 (stereo not given),-1.2
19,Cc1cc2nc(SCC(=O)N3CCOCC3)n(CCC(C)C)c(=O)c2[nH]1,10.8
20,CCc1cc2c(N3CCCC(c4cc(C(N)=O)[nH]n4)C3)ncnc2s1 (stereo not given),3.25
21,NC(=O)c1cccc(CC2CCN(C(=O)CCCN3CCOCC3)C2)c1 (stereo not given),-11.3
22,CC(C)c1noc(C2CC(=O)N(CCN(C)C)C2)n1 (stereo not given),-8.25

row,Compound,cytotoxicity at 10 µM [%]
1,Cc1cc(CCC(=O)N2CCC(O)CC2)ccc1Br,-4.3
2,CN(C)CCn1c(=O)n(C)c(=O)c2ccccc21,-1.48
3,CN1CCCN(c2nccc(-c3cc(C(=O)O)ccn3)n2)CC1,13.1
4,Cc1nn(C)c2nc(NC3CCNCC3)sc12,-10.4
5,Cc1nn(C)c2cn(C(C)C(=O)NCc3cccnc3)nc12 (stereo not given),5.55
6,CCOc1cc(C(=O)O)cc(-c2ccccc2)c1OC,-9.88
7,Cc1ncsc1CN1C[C@@H]2CN(S(C)(=O)=O)CCO[C@@H]2C1,-105
8,Cc1nc(COC[C@@]23CCC[C@@H]2CN(CC2CCOCC2)C3)cs1,7.98
9,O=C(NC1CCCC1)c1ccc(COCC(F)(F)F)o1,10.6
10,COC1COC2(CCN(C(=O)c3cnc(C)cn3)CC2)C1 (stereo not given),4.29
11,Cc1ccccc1OCCCNC(=O)C1(C)CC(=O)N2C=CC=CC2=N1 (stereo not given),-4.96
12,CC(C)CN1CCC2(CC1)C(=O)Nc1ccc(C(=O)N(C)C)cc12,-1.18
13,Cc1nc(C)n(CC2CCCN(CC(=O)Nc3cccnc3)C2)n1 (stereo not given),-4.84
14,Cc1cccc(C(C)C)c1NC(=O)CN(C)C(C)c1nccs1 (stereo not given),-129
15,Cc1nc(NC2CCCC2)cc(C2CCN2C(=O)c2cnn(C)c2)n1 (stereo not given),8.89
16,CCN(Cc1cnn(C)c1)C[C@H]1CC[C@@H](Cc2cccc(CN)c2)O1,-0.189
17,Cc1noc(C)c1CNCC1COCc2c(-c3ccoc3)nnn2C1 (stereo not given),8.85
18,O=C1CCc2cc(S(=O)(=O)NC(=O)c3ccc4c(c3)COC4)ccc2N1,4.82
19,Cc1ccc(OCC2CCCN(c3nc(CO)cs3)C2)cc1 (stereo not given),5.4
20,Cn1ccnc1CN1CCN(CC(=O)NCc2ccccc2F)CC1,-22.1
21,COCCN1CCC2(CC1)CC(NC(=O)C1CC1)c1ccccc1O2 (stereo not given),1.67
22,Nc1nc(N)c2c(n1)OC1(CCN(Cc3nccs3)C1)C2 (stereo not given),0.861

row,Compound,cytotoxicity at 10 µM [%]
1,O=C(Cc1n[nH]c(-c2cncc(Br)c2)n1)NCc1cccnc1,2.74
2,O=C1CC2(CCN(C(=O)c3ccccc3)C2)Nc2ccccc2N1 (stereo not given),9.98
3,O=C(O)CSc1nccc(-c2ccc3c(c2)OCO3)n1,-3.61
4,COC(C)(CNS(=O)(=O)c1cccnc1)c1ccccc1F (stereo not given),-0.403
5,O=C1CCC2(CCCN(C(=O)c3cccnc3)CC2)N1 (stereo not given),6.56
6,Cc1noc(CCCNC(=O)C2CSCN2C(=O)C(C)(C)C)n1 (stereo not given),-54.4
7,CCc1nnc2n1CCN(C(=O)c1csc(-c3cnn(C)c3)n1)C2,6.41
8,Cc1cc(C(=O)N2C[C@@H]3COC[C@]3(c3nnc(C(C)C)o3)C2)on1,-2.52
9,CCS(=O)(=O)c1ncc(CN2CCN(C)CC2)n1CCc1ccccc1,2.44
10,O=C(NCCCC(=O)N1Cc2ccccc2C1)NCc1cccnc1,11.9
11,Cc1cc(C)n(C(=O)Cn2nc(C)c(I)c2C)n1,-6.52
12,CN1CCN(C(=O)c2cnsn2)c2cc(F)ccc21,-9.03
13,O=C(c1cnccn1)N1CCN(c2ccnc3ccsc23)CC1,12.6
14,CCOc1nnc(CN(C)C2CCCN(c3ccc(C)nn3)C2)s1 (stereo not given),13.2
15,O=C(CCn1cc(Cl)cn1)N1C[C@H]2CC[C@@H](C1)N(Cc1ccccn1)C2,7.15
16,CC(C)N1CCC2(CC1)CC(=O)N(Cc1cc(F)cc(F)c1)C2,9.03
17,CCN(CC(=O)Nc1c(C)n[nH]c1C)CC(O)c1ccc(C)cc1 (stereo not given),-2.86
18,COc1ccccc1CN1C(=O)O[C@@H]2CN(c3nccs3)C[C@@H]21,6.27
19,CN1CC(=O)N(c2ccsc2)CC12CCN(C(=O)c1cccn1C)C2 (stereo not given),-75.7
20,CC(CNC(=O)OC(C)(C)C)N(C)C(=O)COc1ccccc1C#N (stereo not given),1.39
21,O=C1CCOC[C@]2(CN(Cc3ccccc3)C[C@H]2c2ccccc2)N1,-14.1
22,O=c1[nH]nc(CNCc2ccc(OC34CCCN(CC3)C4)cc2)[nH]1 (stereo not given),-2.83

row,Compound,cytotoxicity at 10 µM [%]
1,O=C(CNc1ccccc1S(=O)(=O)C(F)F)NCc1ccco1,-53
2,CC(C)CC(=O)NCCCn1cncn1,-18.9
3,Cc1ccc(O)c(C(=O)N2CCOCC2c2c(C)nn(C)c2C)c1 (stereo not given),-8.53
4,CC(C)N1CCCn2c(nc(CNC(=O)c3nccn3C)cc2=O)C1,2.84
5,COc1cc(CNC(=O)NCCCF)cc(Br)c1OC,11.4
6,CN(C)CCNC(=O)c1nc2c(s1)CCCN2C(=O)C1CC1,-108
7,CCN1CCCC1CNC(=O)c1cc(COc2ccccc2F)[nH]n1 (stereo not given),-4.17
8,Cc1cc(S(=O)(=O)N2CCCc3cc(Cl)ccc32)sc1C(=O)O,-16
9,CS(=O)(=O)N1CCC(c2nnc(CN3CCCC3)n2C2CC2)CC1,-6.6
10,COc1cc(CNc2cc(-c3ccoc3C)nn2CCO)ccc1F,-14.6
11,N#Cc1ccnc(N2CCN(CC(O)c3ccccc3)CC2)c1 (stereo not given),0.587
12,O=C(c1occc1CN1C(=O)Cc2ccccc21)N1CCCCCC1,4.52
13,CCn1ccnc1CN1CCN(CC(O)CN2CCOCC2)CC1 (stereo not given),-7.83
14,CCOCCN1CCN(CC(O)c2ccc(F)cc2)CC1 (stereo not given),-8.92
15,CN(C)[C@H]1CN(C(=O)CCCc2ccc(F)cc2)C[C@@H]1C1CC1,-3.01
16,CN(Cc1ccc2nsnc2c1)CC1(O)CCNC1 (stereo not given),-11.7
17,Cc1cnc2n(c1=O)C(CC(=O)NCc1cccs1)CS2 (stereo not given),4.68
18,CC(C)COCC(NC(=O)Cc1ccn[nH]1)c1ccco1 (stereo not given),-1.53
19,CCN(Cc1nccn1C)C(=O)c1ccc(NCc2cnn(C)c2)nc1,0.82
20,COc1ccc(Cl)cc1CC(=O)NS(=O)(=O)c1ccc(C(N)=O)cc1,-2.64
21,Cc1nn(CCO)c(C)c1CNCc1cccnc1N(C)C,-9.89
22,Cc1cc(C(=O)N2CC[C@H]3C[C@H](c4ccncn4)O[C@@H]3C2)no1,-78
